Reference: ChEMBL document CHEMBL1154262, “Inhibitors of osteoclast formation from rhizomes of Cibotium barometz” (J Nat Prod, 2009)

Key:
[1] = system: BMDM; experiment: Inhibition of osteoclastogenesis in RANKL and M-CSF-stimulated mouse BMDM cells after 4 days by TRAP assay; assay type: functional, cell-based
Outline: (§1)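 Mouse femur/tibia marrow cells grown 3 days at 37 °C in R-MEM/10% FBS with M-CSF 100 ng/mL to give BMMs, lifted with trypsin/EDTA. They were then differentiated with M-CSF 20 ng/mL and RANKL 100 ng/mL plus compound, with medium changed every 2 days. At day 4, TRAP staining was done and TRAP-positive multinucleated cells per well were counted relative to DMSO control.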

[2] = Inhibition of osteoclastogenesis in RANKL and M-CSF-stimulated mouse BMDM cells at 200 uM after 4 days by TRAP assay; assay type: functional; conditions: 96 h; outline: as §1
[3] = Cytotoxicity against RANKL and M-CSF-stimulated mouse BMDM cells at 100 to 200 uM after 72 hrs by MTS-cell titer assay; assay type: cell-based
Outline: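 Bone marrow macrophages from femora and tibia of 6-8 week old mice, expanded 3 days in R-MEM/10% FBS with M-CSF 100 ng/mL, then trypsin/EDTA-lifted. Cells exposed to compound alongside recombinant M-CSF 20 ng/mL plus RANKL 100 ng/mL for 72 h at 37 °C. Percent survival read by MTS (CellTiter 96 Aqueous) against DMSO-treated control.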

## CCCCC/C=C\C/C=C\CCCCCCCC(=O)OC[C@@H](O)CO[C@H]1O[C@H](CS(=O)(=O)O)[C@@H](O)[C@H](O)[C@H]1O
[1]
  Activity: Dose-dependent effect
[2]
  inhibition at 200 µM: 97%

## CC1=CC(=O)CC(C)(C)[C@@]1(O)/C=C/[C@H](C)O[C@@H]1O[C@H](CO)[C@@H](O)[C@H](O)[C@H]1O [6S,9S-ROSEOSIDE]
[1]
  Activity: Dose-dependent effect
[3]
  Activity: Non-toxic
[2]
  inhibition at 200 µM: 75%

## CO[C@@H]1C[C@](O)(CO[C@@H]2O[C@H](CO)[C@@H](OC(=O)/C=C/c3ccc(O)c(O)c3)[C@H](O)[C@H]2O)[C@H](OC)O1 [CIBOTIUMBAROSIDE B]
[1]
  Activity: Dose-dependent effect
[3]
  Activity: Non-toxic
[2]
  inhibition at 200 µM: 73%
